Entries after “also recorded” stand apart in the source; their conditions may differ.
Tests used:
[1] = assay type: binding; details: [UO2^2+]tot = 10^−6 M, [L]tot = 10^−5 M, 25 °C, I = 0.1 M KCl
mice = experiment: Ex vivo biodistribution of uranium in mice by ICP-MS; details: for stability of the uranium complex in vivo: biodistribution, label is the ligand of the complex; for uranium uptake in bone (tibia) / clearance from blood / uranium in soft organs (lung, liver, kidney, spleen): 4 mg/kg intravenous injection, ICP-MS; for uranium uptake in bone (tibia): 30 min, 2 h and 24 h
[2] = assay type: binding; details: for k2 (pH 7.4), second-order rate constant for complexation of UO2^2+: TRIS buffer pH 7.4, 25 °C; for k2 (pH 5), second-order rate constant for complexation of UO2^2+: aqueous citrate buffer pH 5, 25 °C
[3] = Ligand protonation constants by potentiometric titration; assay type: physicochemical; details: 25 °C, I = 0.1 M KCl
[4] = Ligand protonation constants by semi-batch spectrophotometric titration; assay type: physicochemical; details: 25 °C, I = 0.1 M KCl
Procedure, shortened: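 Semi-batch spectrophotometric titration of test ligands (those not titrated potentiometrically) at 25 °C, ionic strength 0.1 M with KCl as supporting electrolyte; protonation constants fitted from the titration data; uncertainty given as standard deviation of the last digit.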

[5] = Initial pH potentiometric experiments with UO2^2+; assay type: binding; details: lowest electrode-calibrated pH value of 2.4
[6] = Kinetic stability challenge with hydroxyapatite; assay type: physicochemical; details: 2000 equiv. HAP, 0.1 M TRIS, 37 °C, arsenazo III indicator
[7] = Aqueous solubility of the complexes; assay type: physicochemical; details: in words

| Compound | pUO2 (pH 7.4) = −log[UO2^2+]free [1] | stability of the uranium complex in vivo (mice) | k2 (pH 7.4), second-order rate constant for complexation of UO2^2+ [2] [M^−1 s^−1] | k2 (pH 5), second-order rate constant for complexation of UO2^2+ [2] [M^−1 s^−1] | uranium uptake in bone (tibia) (mice) | clearance from blood (mice) | uranium in soft organs (lung, liver, kidney, spleen) (mice) | also measured |
| --- | --- | --- | --- | --- | --- | --- | --- | --- |
| O=C(O)c1cccc(CNC2CCCCC2NCc2cccc(C(=O)O)n2)n1 (stereo not drawn) [H2CHXdedpa] | 17.72 | stable in vivo | 1190 ± 150 | 1320 ± 140 | – | – | – | pKa1 [3]: 9.39(2); pKa2 [3]: 6.43(6); pKa3 [3]: 3.15(6); pKa4 [3]: 2.40(8) |
| Oc1cccc2ccc(CNC3CCCCC3NCc3ccc4cccc(O)c4n3)nc12 (stereo not drawn) [H2CHXhox] | 19.98 | – | 2850 ± 380 | 140 ± 5 | – | – | – | pKa1 [4]: 10.95(9); pKa2 [4]: 10.18(2); pKa3 [4]: 8.72(7); pKa4 [4]: 5.37(2) |
| O=C(O)c1cccc(CNCCNCc2cccc(C(=O)O)n2)n1 [H2dedpa] | 17.46 | stable in vivo | 450 ± 40 | 420 ± 28 | – | – | – | free UO2^2+ present [5]: < 5%; pKa1 [3]: 8.95(3); pKa2 [3]: 6.32(6); pKa3 [3]: 3.15(6); pKa4 [3]: 2.28(7) |
| Oc1cccc2ccc(CNCCNCc3ccc4cccc(O)c4n3)nc12 [H2hox] | 19.80 | stable in vivo | 3420 ± 340 | 73 ± 5 | – | – | – | pKa1 [4]: 11.0(1); pKa2 [4]: 10.10(8); pKa3 [4]: 8.63(5); pKa4 [4]: 6.1(3) |
| O.O.O.O.O.O.O=[N+]([O-])O.O=[N+]([O-])O.[O]=[U]=[O] [UO2(NO3)2·6H2O] | – | – | – | – | – | – | – | original uranium remaining in solution with HAP ([6]; after 12 h): 10%; uranium remaining in solution with HAP ([6]; by 120 h): undetectable |
| O=C([O-])c1cccc(CNC2CCCCC2NCc2cccc(C(=O)[O-])n2)n1.[O]=[U+2]=[O] (stereo not drawn) [[UO2(CHXdedpa)]] | – | – | – | – | minimal uptake in the bone | rapidly cleared from the blood | low but detectable values of uranium were found in the lung, liver and kidney | – |
| [O-]c1cccc2ccc(CNC3CCCCC3NCc3ccc4cccc([O-])c4n3)nc12.[O]=[U+2]=[O] (stereo not drawn) [[UO2(CHXhox)]] | – | – | – | – | – | – | – | lethality upon injection (mice; intravenous injection): precipitation in the circulatory system upon injection causing lethality; aqueous solubility [7]: low solubility in water; also recorded: poor aqueous solubility |
| O=C([O-])c1cccc(CNCCNCc2cccc(C(=O)[O-])n2)n1.[O]=[U+2]=[O] [[UO2(dedpa)]] | – | – | – | – | minimal uptake in the bone | rapidly cleared from the blood | low but detectable values of uranium were found in the lung, liver and kidney | – |
| [O-]c1cccc2ccc(CNCCNCc3ccc4cccc([O-])c4n3)nc12.[O]=[U+2]=[O] [[UO2(hox)]] | – | – | – | – | minimal uptake in the bone | rapidly cleared from the blood | significant accumulation of uranium in the lungs | – |

— PMC9382226 (Inorganic chemistry, 2022)
